Laboratory results taken from PMC9046076 (International Journal for Parasitology: Drugs and Drug …, 2022).
Read-outs that look alike come from different tables or passages of the source.

Columns and labels:
[1] = test system: T. gondii type I RH strain; experiment: In vitro T. gondii type I RH; format: cell-based, Toxoplasma gondii; settings: for IC50: Toxoplasma gondii, HFF; for reduction of T. gondii parasite growth: 11 μM, added immediately after infection, 48 h, HFF cells; for SI T. gondii (selectivity index): SI = IC50 HCT-8 (or HFF)/IC50 parasite (at 0 h p.i.)
How it was run: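 Single-concentration screen: confluent HFF monolayers in IMDM were infected with about 5 × 10³ RH-YFP tachyzoites per well, and test compound (11 μM final, in DMSO) was added immediately. Controls were atovaquone at 0.5 μM, DMSO vehicle and uninfected background wells. After 48 h at 37 °C with 5% CO₂, YFP was quantified from 9 thresholded 20× images per well. Percent inhibition was taken against DMSO; triplicates, repeated at least thrice.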

[2] = WST-1 cytotoxicity assay in uninfected HCT-8 cells; format: cell-based; settings: human
How it was run: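 HCT-8 cells (5 × 10⁴/well) were grown overnight at 37 °C, 5% CO₂ in phenol-red-free RPMI-1640 with added glucose, bicarbonate, pyruvate and 10% heat-inactivated FBS. They were treated with test compound (20 μM screen or dose range) or DMSO for 48 h. WST-1 was then added for 1 h at 37 °C in the dark, and absorbance read at 440 nm (reference 690 nm). % toxicity = (OD_DMSO − OD_compound)/OD_DMSO × 100. IC50 by nonlinear regression of triplicate means.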

[3] = WST-1 cytotoxicity assay in uninfected HFF cells; format: cell-based; settings: human
C. parvum AUCP-1 isolate = experiment: In vitro C. parvum growth inhibition in HCT-8 cells, immunofluorescence assay; format: cell-based, Cryptosporidium parvum; settings: for IC50: Cryptosporidium parvum; for SI C. parvum (selectivity index): SI = IC50 HCT-8 (or HFF)/IC50 parasite (at 0 h p.i.)
How it was run: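 Confluent HCT-8 monolayers in supplemented RPMI-1640 infected with 10⁵ freshly excysted sporozoites per well. […] After 72 h, cells were fixed in methanol-acetic acid (9:1), permeabilised, blocked with 5% goat serum and stained overnight at 4 °C with fluorescein anti-C. parvum antibody. Imaged at 20×, triplicates, three assays, nonlinear regression IC50; SI = host-cell IC50/parasite IC50 (0 h p.i.).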

[4] = test system: T. gondii Type II (ME49) cysts in rats' brains; format: in vivo, Toxoplasma gondii; settings: JS-2-41 3 mg/kg; for reduction in the number of Toxoplasma cysts in the brain: infected rats, 14 days of treatment, JS-2-44 4 mg/kg i.p.; for decrease in brain cysts compared to untreated rats: male Brown Norway rats, i.p. daily for 14 days, JS-2-44 4 mg/kg
How it was run: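 Male Brown Norway rats, 4 weeks old, were acclimatised 7 days, then inoculated i.m. with 5 × 10⁴ ME49 tachyzoites in 0.1 ml PBS. Once brain cysts were confirmed in two untreated rats, groups (n = 3) received daily i.p. test compound or atovaquone (5 mg/kg) in 0.2 ml 5% DMSO/PBS for 2 weeks; untreated rats got vehicle. Brains were homogenised in 5 ml PBS, cysts counted in 50 μl on 3 slides (10×) and scaled to total volume. One-way ANOVA with Dunnett.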

[5] = test system: T. gondii type II ME49 strain; experiment: In vitro T. gondii type II ME49; format: cell-based; settings: Toxoplasma gondii, HFF, 48 h, read-out: IC50 against T. gondii Type II (ME49) in HFF cells
[6] = read-out: Parasite IC50 T. gondii 0h p.i
[7] = read-out: Parasite IC50 T. gondii 2h p.i
[8] = HCT-8, read-out: Parasite IC50 C. parvum 0h p.i
[9] = HCT-8, read-out: Parasite IC50 C. parvum 2h p.i

IC50 (C. parvum AUCP-1 isolate; [8]) [µM] | IC50 (C. parvum AUCP-1 isolate; [9]) [µM] | Compound | IC50 [1, 6] [µM] | IC50 [1, 7] [µM] | IC50 at 48 h [2] [µM] | IC50 at 48 h [3] [µM] | reduction of T. gondii parasite growth [1] | SI C. parvum (selectivity index) (C. parvum AUCP-1 isolate) | other results
 |  | O=C1C(O)=C([C@H]2CC[C@H](c3ccc(Cl)cc3)CC2)C(=O)c2ccccc21 [ATQ, atovaquone, reference compound] | 0.084 | 0.087 |  |  |  |  | 
 |  | C#CC(C)(C)NC(=O)c1cc2c(F)cc(F)cc2[nH]1 [JS-2-15, 4,6-Difluoro-N-(2-methylbut-3-yn-2-yl)-1H-indole-2-carboxamide] |  |  | 109 |  |  |  | 
 |  | CC(C)(NC(=O)c1cc2c(F)cc(F)cc2[nH]1)c1cn(Cc2ccccc2)nn1 [JS-2-18, N-(2-(1-Benzyl-1H-1,2,3-triazol-4-yl)propan-2-yl)-4,6-difluoro-1H-indole-2-carboxamide] |  |  | 205 |  |  |  | 
 |  | CC(C)(NC(=O)c1cc2c(F)cc(F)cc2[nH]1)c1cn(C23CC4CC(CC(C4)C2)C3)nn1 [JS-2-19, N-(2-(1-(Adamantan-1-yl)-1H-1,2,3-triazol-4-yl)propan-2-yl)-4,6-difluoro-1H-indole-2-carboxamide] | 8.51 | 10.6 |  | 108 | over 50% |  | SI T. gondii (selectivity index) [1]: 12.66
12.3 | 12.5 | C#CC(C)(C)NC(=O)c1cc2c(Cl)cc(Cl)cc2[nH]1 [JS-2-22, 4,6-Dichloro-N-(2-methylbut-3-yn-2-yl)-1H-indole-2-carboxamide] |  |  | 101 |  |  | 8.24 | 
 |  | CC(C)(NC(=O)c1cc2c(F)cc(F)cc2[nH]1)c1cn(Cc2ccccc2Cl)nn1 [JS-2-25, N-(2-(1-(2-Chlorobenzyl)-1H-1,2,3-triazol-4-yl)propan-2-yl)-4,6-difluoro-1H-indole-2-carboxamide] |  |  | 107 |  |  |  | 
9.37 | 10.7 | CC(C)(NC(=O)c1cc2c(Cl)cc(Cl)cc2[nH]1)c1cn(Cc2ccccc2)nn1 [JS-2-27, N-(2-(1-Benzyl-1H-1,2,3-triazol-4-yl)propan-2-yl)-4,6-dichloro-1H-indole-2-carboxamide] |  |  | 254 |  |  | 27.09 | 
8.32 | 8.59 | CC(C)(NC(=O)c1cc2c(Cl)cc(Cl)cc2[nH]1)c1cn(Cc2ccccc2Cl)nn1 [JS-2-28, 4,6-Dichloro-N-(2-(1-(2-chlorobenzyl)-1H-1,2,3-triazol-4-yl)propan-2-yl)-1H-indole-2-carboxamide] | 11.6 | 19.2 | 233 | 209 | over 50% | 28.05 | 
5.05 | 5.86 | CC(C)(NC(=O)c1cc2c(Cl)cc(Cl)cc2[nH]1)c1cn(Cc2cccc(Cl)c2)nn1 [JS-2-30, 4,6-Dichloro-N-(2-(1-(3-chlorobenzyl)-1H-1,2,3-triazol-4-yl)propan-2-yl)-1H-indole-2-carboxamide] | 5.43 | 6.32 | 193 | 268 | over 50% | 38.16 | 
 |  | CC(C)(NC(=O)c1cc2c(Cl)cc(Cl)cc2[nH]1)c1cn(C23CC4CC(CC(C4)C2)C3)nn1 [JS-2-31, N-(2-(1-(Adamantan-1-yl)-1H-1,2,3-triazol-4-yl)propan-2-yl)-4,6-dichloro-1H-indole-2-carboxamide] | 7.88 | 12.1 |  | 135 | over 50% |  | SI T. gondii (selectivity index) [1]: 17.15
 |  | c1ccc(-c2cn(C34CC5CC(CC(C5)C3)C4)nn2)cc1 [JS-2-40, 1-(Adamantan-1-yl)-4-phenyl-1H-1,2,3-triazole] |  |  | 135 |  |  |  | 
 |  | CC1(C)COC(c2ccc(-c3cn(C45CC6CC(CC(C6)C4)C5)nn3)cc2)OC1 [JS-2-41, 1-(Adamantan-1-yl)-4-(4-(5,5-dimethyl-1,3-dioxan-2-yl)phenyl)-1H-1,2,3-triazole] | 1.94 | 2.15 |  | 168 | over 50% |  | reduction in the number of Toxoplasma cysts in the brain [4]: over 90%; decrease in brain cysts compared to untreated rats [4]: 10 fold; IC50 [5]: 1.5 µM
 |  | CC(C)(NC(=O)c1cc2c(F)cc(F)cc2[nH]1)c1cn(Cc2ccc(Cl)c(Cl)c2)nn1 [JS-2-43, N-(2-(1-(3,4-Dichlorobenzyl)-1H-1,2,3-triazol-4-yl)propan-2-yl)-4,6-difluoro-1H-indole-2-carboxamide] |  |  | 174 |  |  |  | 
7.63 | 9.12 | CC(C)(NC(=O)c1cc2c(Cl)cc(Cl)cc2[nH]1)c1cn(Cc2ccc(Cl)c(Cl)c2)nn1 [JS-2-44, 4,6-Dichloro-N-(2-(1-(3,4-dichlorobenzyl)-1H-1,2,3-triazol-4-yl)propan-2-yl)-1H-indole-2-carboxamide] | 2.95 | 3.24 | 210 | 209 |  | 27.48 | reduction in the number of Toxoplasma cysts in the brain [4]: over 90%; decrease in brain cysts compared to untreated rats [4]: 10 fold; IC50 [5]: 10.6 µM
220 | 227 | NC[C@@H]1O[C@H](O[C@H]2[C@@H](O)[C@H](O[C@@H]3[C@@H](O)[C@H](N)C[C@H](N)[C@H]3O[C@H]3O[C@H](CO)[C@@H](O)[C@H](O)[C@H]3N)O[C@@H]2CO)[C@H](N)[C@@H](O)[C@@H]1O [PMO, paromomycin, reference compound] |  |  |  |  |  |  | 
